Source: PubChem BioAssay (several laboratories)
Rows were chosen to be rich in hits. Some 1.8% of all compounds tested hit in one or more screens of this group.
TbMetRS inhib – blocks T. brucei methionyl-tRNA synthetase activity | purified T. brucei MetRS, ATP depletion, Kinase-Glo luminescence | inhibition, % at 11.9 µM | 360,000 tested, 0.4% active;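 active means inhibition above a per-plate cutoff of the control wells' mean inhibition plus 3 SD, cut at about 5.5% in these data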;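 further: 0% = DMSO wells median and 100% = median of wells with control inhibitor compound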
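assay system = parasite MetRS enzyme | timing = 15 min preincubation, 2 h reaction, all 25 °C | evaluation = percent inhibition relative to median high and low control wells | medium = HEPES buffer containing pyrophosphatase, BSA, spermine, DTT | compound = single dose, 11.9 µM final nominal, 0.9% final DMSO | detection = Kinase-Glo luminescence, ATP depletion format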
A3A deaminase – human APOBEC3A DNA deaminase inhibition; P31941; 330,000 tested, 0.41% active; AID 493011; inhibition, % at 20 µM; recombinant A3A, FAM/TAMRA ssDNA deamination fluorescence;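 active means at least 40% inhibition at 20 µM here, with at most 30% in a related deaminase screen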;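 further: plate controls were A3A with DMSO for no effect and wells lacking A3A enzyme for full effect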
A3G deaminase – inhibitors of human APOBEC3G DNA deaminase; 330,000 tested, 0.28% active; inhibition, % at 20 µM; Q9HC16; recombinant A3G, ssDNA deamination FAM/TAMRA fluorescence;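 active means inhibition of at least 40% at 20 µM, with no more than 30% in the related APOBEC3A deaminase screen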;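 further: plate controls were DMSO wells with A3G for no effect and wells lacking A3G enzyme for full effect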
PHOSPHO1 block – PHOSPHO1 (human) inhibition. Q8TCT1. recombinant PHOSPHO1, absorbance phosphatase assay. inhibition, % at 13.3 µM. 290,000 tested, 1.1% active; in the data active means inhibition above about 60%
pCIP destab – p/CIP protein destabilization | F442A p/CIP-EGFP cells, EGFP fluorescence, 16 h | 290,000 tested, 0.01% active | decrease of EGFP signal, % at 10 µM | AID 1984 | Q05BA5;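 active means EGFP signal decrease of at least 30% at 10 µM or well 3 SD below plate mean, unless failing retest; inactive means the rest, including hits failing retest or dose response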
Target sequence (Q05BA5 1-1403): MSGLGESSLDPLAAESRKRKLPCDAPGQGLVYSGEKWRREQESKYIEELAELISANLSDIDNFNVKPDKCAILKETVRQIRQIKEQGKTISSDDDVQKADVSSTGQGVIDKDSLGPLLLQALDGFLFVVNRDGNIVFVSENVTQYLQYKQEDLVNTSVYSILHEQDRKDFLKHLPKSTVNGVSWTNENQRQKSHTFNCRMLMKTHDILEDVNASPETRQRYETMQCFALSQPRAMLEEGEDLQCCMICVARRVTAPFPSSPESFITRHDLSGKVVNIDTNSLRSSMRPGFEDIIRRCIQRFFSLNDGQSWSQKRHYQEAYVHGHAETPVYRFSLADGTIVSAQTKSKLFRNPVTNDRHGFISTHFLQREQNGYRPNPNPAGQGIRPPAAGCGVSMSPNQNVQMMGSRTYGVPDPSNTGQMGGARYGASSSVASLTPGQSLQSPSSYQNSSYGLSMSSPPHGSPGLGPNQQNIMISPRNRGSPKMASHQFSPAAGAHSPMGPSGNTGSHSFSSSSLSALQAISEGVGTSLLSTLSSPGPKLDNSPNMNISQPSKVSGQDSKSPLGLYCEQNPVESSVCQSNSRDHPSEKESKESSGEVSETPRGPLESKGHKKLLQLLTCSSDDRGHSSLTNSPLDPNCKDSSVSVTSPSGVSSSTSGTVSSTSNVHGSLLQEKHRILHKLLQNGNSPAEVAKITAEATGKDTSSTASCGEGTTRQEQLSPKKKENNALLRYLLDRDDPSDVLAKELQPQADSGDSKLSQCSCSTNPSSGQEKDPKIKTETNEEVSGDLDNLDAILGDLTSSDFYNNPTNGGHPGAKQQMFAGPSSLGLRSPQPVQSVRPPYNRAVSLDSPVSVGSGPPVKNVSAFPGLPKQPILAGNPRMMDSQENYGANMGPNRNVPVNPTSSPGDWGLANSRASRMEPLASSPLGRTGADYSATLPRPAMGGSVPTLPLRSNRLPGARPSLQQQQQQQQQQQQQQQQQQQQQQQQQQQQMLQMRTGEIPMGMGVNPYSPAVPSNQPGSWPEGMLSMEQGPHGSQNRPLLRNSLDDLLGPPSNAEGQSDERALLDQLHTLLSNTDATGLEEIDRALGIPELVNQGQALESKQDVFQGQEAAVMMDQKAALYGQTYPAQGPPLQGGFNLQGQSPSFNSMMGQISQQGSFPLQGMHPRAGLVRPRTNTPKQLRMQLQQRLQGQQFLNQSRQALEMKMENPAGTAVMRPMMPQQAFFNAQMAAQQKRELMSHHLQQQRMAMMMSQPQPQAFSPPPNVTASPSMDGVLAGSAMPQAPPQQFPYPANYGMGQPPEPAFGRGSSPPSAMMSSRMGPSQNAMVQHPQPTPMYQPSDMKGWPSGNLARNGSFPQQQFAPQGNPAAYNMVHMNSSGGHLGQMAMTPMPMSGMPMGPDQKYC
A3G conf – confirmation of human APOBEC3G DNA deaminase inhibitors; shares compounds with A3G deaminase; recombinant A3G ssDNA deaminase, UDG/FAM-TAMRA fluorescence; inhibition, % at 20 µM; 890 tested, 72% active;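 active means inhibition reaching a set limit in any replicate at 20 µM, the limit being 80% of the first screen's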
UDG A3G counter – inhibits E. coli UDG, flagging false APOBEC3G inhibitors. UDG counterscreen, FAM/TAMRA oligo fluorescence. inhibition, % at 20 µM. shares compounds with A3G deaminase. 710 tested, under 10 active;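 active means compounds giving 40% or more inhibition at 20 µM in any one of the three replicates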;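 further: plate controls were DMSO wells with UDG and oligo for no effect and DMSO wells lacking both for full effect; inhibitors lower the FAM signal released by uracil excision and alkaline cleavage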
* = called active by the depositor.

Screening O=c1c2ccccc2sn1-c1ccccc1 returned TbMetRS inhib -1, A3A deaminase -1, A3G deaminase 87*, PHOSPHO1 block -48, pCIP destab -13, A3G conf 91* and UDG A3G counter -4.
O=C(NCc1cccnc1)c1cc(-c2ccc(Cl)cc2)oc1C(F)(F)F was read as TbMetRS inhib 0, A3A deaminase -2, A3G deaminase -6, PHOSPHO1 block 37 and pCIP destab -2.
`Cc1ccc(C(=O)CSc2nnnn2C(C)C)c(C)c1` gave TbMetRS inhib 1, A3A deaminase -3, A3G deaminase 54*, PHOSPHO1 block 35, pCIP destab -6, A3G conf 4 and UDG A3G counter -2.
For CCOc1ccccc1CN(CCc1ccc2c(c1)OCO2)Cc1ccccn1 the results were TbMetRS inhib -1, A3A deaminase -4, A3G deaminase -7, PHOSPHO1 block -9 and pCIP destab -8.
Screening CN(C)S(=O)(=O)c1ccc2c(c1)c(=O)c(C(=O)NCCCN1CCCCCC1)cn2C returned TbMetRS inhib 0, A3A deaminase 5, A3G deaminase 52*, PHOSPHO1 block -3, pCIP destab -8 and A3G conf 5.
Cc1cccc(N2CCN(C(=S)c3ccc([N+](=O)[O-])cc3)CC2)c1 was read as TbMetRS inhib 0, A3A deaminase 1, A3G deaminase 55*, PHOSPHO1 block -11, pCIP destab -4, A3G conf 44* and UDG A3G counter 0.
Cc1ccc(S(=O)(=O)N2C3CCCCC3O[C@H]2CC(=O)c2ccccc2)cc1 (stereo not given in full) was read as TbMetRS inhib -1.
O=C1C2C3C=CC(C3)C2C(=O)N1c1ccc2ccccc2c1 (stereo not given) was read as TbMetRS inhib 0, A3A deaminase 1, A3G deaminase -2, PHOSPHO1 block 58 and pCIP destab -8.
Screening Clc1ccccc1-c1nnc2sc(-c3ccc4c(c3)OCO4)nn12 returned TbMetRS inhib 0, A3A deaminase -1, A3G deaminase 53*, PHOSPHO1 block 79*, pCIP destab 5, A3G conf 40* and UDG A3G counter -6.
Screening Cc1ccc(-c2cc(C(=O)Nc3cccnc3)c3ccccc3n2)o1 returned TbMetRS inhib -1, A3A deaminase 25, A3G deaminase 50*, PHOSPHO1 block 21, pCIP destab -11, A3G conf 36* and UDG A3G counter -5.
Screening C=CCn1c(SCC(=O)NC2CCCCC2)nc2ccccc2c1=O returned TbMetRS inhib -1, A3A deaminase 1, A3G deaminase -10, PHOSPHO1 block 38 and pCIP destab -8.
CCOC(=O)c1sc(NC(C)=O)nc1-c1ccccc1 was read as TbMetRS inhib 0, A3A deaminase -2, A3G deaminase -7, PHOSPHO1 block 27 and pCIP destab 0.
For Clc1ccc2c(c1)nc1n2CCCC1 the results were TbMetRS inhib 0, A3A deaminase -5, A3G deaminase -7, PHOSPHO1 block 25 and pCIP destab 7.
CCCc1c(C)nc2ccc(OC)cc2c1SCCC(=O)O was read as TbMetRS inhib 1, A3A deaminase -1, A3G deaminase -2, PHOSPHO1 block -4 and pCIP destab 9.
For O=C(Cc1ccccc1)N/N=C/c1cccc([N+](=O)[O-])c1 the results were TbMetRS inhib 1, A3A deaminase 0, A3G deaminase -3, PHOSPHO1 block 7 and pCIP destab 0.
`COc1cc(/C=C2\NC(=O)NC2=O)cc(Br)c1OC` gave TbMetRS inhib 0, A3A deaminase -5, A3G deaminase -16, PHOSPHO1 block 29 and pCIP destab 3.
For COCCNc1nc(Nc2ccc(F)cc2)c2sccc2n1 the results were TbMetRS inhib 0.
Screening O=c1ccncn1C1OC(CO)C(O)C1O (stereo not given) returned TbMetRS inhib 0.
For CC1=C(C(=O)N(C(C)C)C(C)C)CC(CC(=O)NCc2ccco2)C(=O)N1CCCN1CCCC1=O (stereo not given) the results were TbMetRS inhib 0.
Screening CCCOc1ccc(C(=O)NNC(=S)NC(=O)CC)cc1 returned TbMetRS inhib -1, A3A deaminase -1, A3G deaminase 48*, PHOSPHO1 block 38, pCIP destab 13, A3G conf 6 and UDG A3G counter -2.
For Cc1cc(C)c2[nH]c(=S)cc(C)c2c1 the results were TbMetRS inhib 0, A3A deaminase -4, A3G deaminase 73*, PHOSPHO1 block 104*, pCIP destab -5, A3G conf active and UDG A3G counter -2.
For O=C(COc1ccc(Br)cc1)NNC(=S)NC(=O)c1ccccc1[N+](=O)[O-] the results were TbMetRS inhib 0, PHOSPHO1 block 23 and pCIP destab -5.
COc1ccccc1-c1nnc2n1N=C(C(C)(C)C)CS2 was read as TbMetRS inhib 0, A3A deaminase 2, A3G deaminase 0, PHOSPHO1 block 6 and pCIP destab 4.
Screening CC(=O)Nc1ccc(S(=O)(=O)N(Cc2cccnc2)Cc2cc3ccccc3[nH]c2=O)cc1 returned TbMetRS inhib 1, A3A deaminase -2, A3G deaminase 0, PHOSPHO1 block 45 and pCIP destab -6.
For CCN(CC)c1ccc(NC(=O)COc2ccccc2C)cc1S(=O)(=O)Nc1ccccc1OC the results were TbMetRS inhib 0, A3A deaminase 4, A3G deaminase 50*, PHOSPHO1 block -16, pCIP destab 4, A3G conf 61* and UDG A3G counter 3.
For CCN1CCN(C(=O)CCc2nnc(CCc3c[nH]c4ccccc34)o2)[C@@H](C)C1=O the results were TbMetRS inhib 0, A3A deaminase -3, A3G deaminase -6, PHOSPHO1 block 34 and pCIP destab 4.
Screening Cc1csc(SCC(=O)Nc2sc3c(c2C#N)CCC3)n1 returned TbMetRS inhib -2, A3A deaminase 6, A3G deaminase 42*, PHOSPHO1 block 16, pCIP destab -12 and A3G conf 7.
CCOC(=O)c1cn(CC(=O)Nc2cccc(F)c2)nn1 was read as TbMetRS inhib 0, A3A deaminase -1, A3G deaminase -3, PHOSPHO1 block -22 and pCIP destab 3.
Cc1cc(-c2csc(N)n2)c(C)n1CCC(C)C was read as TbMetRS inhib -1, A3A deaminase 6, A3G deaminase 40*, PHOSPHO1 block 102*, pCIP destab -10 and A3G conf 13.
For Cc1ccccc1NC(=O)Cn1nnc2ccccc21 the results were TbMetRS inhib -1, A3A deaminase -3, A3G deaminase 50*, PHOSPHO1 block -18, pCIP destab -20, A3G conf -8 and UDG A3G counter -6.
